Measured values as given in ChEMBL document CHEMBL1123888, “Aldosterone antagonists. 2. Synthesis and biological activities of 11,12-dehydropregnane derivatives” (J Med Chem, 1987).
Active and inactive are the calls of the source. The rule behind the calls is not given here.

Experiments:
[1] = target: T1, Mineralocorticoid receptor (Rattus norvegicus) (UniProt P22199); test: Relative binding affinity against Mineralocorticoid receptor in Male Sprague-Dawley rats
T1 sequence (whole entry): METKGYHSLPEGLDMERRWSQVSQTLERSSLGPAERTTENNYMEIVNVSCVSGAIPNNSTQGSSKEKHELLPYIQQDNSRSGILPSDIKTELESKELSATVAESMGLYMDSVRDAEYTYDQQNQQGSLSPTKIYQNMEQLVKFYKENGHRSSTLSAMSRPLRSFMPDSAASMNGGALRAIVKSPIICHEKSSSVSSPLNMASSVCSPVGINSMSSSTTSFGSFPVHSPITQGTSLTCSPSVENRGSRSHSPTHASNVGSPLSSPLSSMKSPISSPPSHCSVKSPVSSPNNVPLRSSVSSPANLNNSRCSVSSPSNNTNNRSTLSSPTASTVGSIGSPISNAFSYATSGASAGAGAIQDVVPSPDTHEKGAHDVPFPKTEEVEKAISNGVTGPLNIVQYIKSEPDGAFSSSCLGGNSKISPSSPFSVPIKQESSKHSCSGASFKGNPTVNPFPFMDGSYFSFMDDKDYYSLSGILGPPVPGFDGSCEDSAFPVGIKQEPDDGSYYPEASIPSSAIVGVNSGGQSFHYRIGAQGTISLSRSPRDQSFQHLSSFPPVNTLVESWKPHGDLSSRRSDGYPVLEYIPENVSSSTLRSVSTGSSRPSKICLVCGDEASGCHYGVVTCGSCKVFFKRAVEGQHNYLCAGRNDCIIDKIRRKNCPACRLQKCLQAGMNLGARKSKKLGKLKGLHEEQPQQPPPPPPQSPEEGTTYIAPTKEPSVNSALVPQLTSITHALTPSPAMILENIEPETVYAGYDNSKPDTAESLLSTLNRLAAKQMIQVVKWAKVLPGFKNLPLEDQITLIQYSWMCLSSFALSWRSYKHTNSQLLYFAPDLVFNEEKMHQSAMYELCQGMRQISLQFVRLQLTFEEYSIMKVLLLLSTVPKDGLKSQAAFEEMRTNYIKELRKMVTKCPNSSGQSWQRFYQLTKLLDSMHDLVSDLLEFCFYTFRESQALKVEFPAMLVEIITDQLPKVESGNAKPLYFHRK
In short: (§1)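 Renal cytosol came from male Sprague-Dawley rats (4-8 weeks) adrenalectomized bilaterally 1 or 2 days earlier. It was incubated with various competitor concentrations and about 1 nM [3H]Ald for 42-48 h at 0 °C or 100-120 min at 25 °C. Bound and free steroid were separated by DCC.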

[2] = target: T1, Mineralocorticoid receptor (Rattus norvegicus); test: In vivo relative Mineralocorticoid activity in Male Sprague-Dawley rats; type: functional, organism-based
[3] = target: T1, Mineralocorticoid receptor (Rattus norvegicus); test: Antagonist activity against Mineralocorticoid receptor after oral administration in Male Sprague Dawley rats; (-) = negative; type: functional, organism-based
In short: (§2)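 Male rats were bilaterally adrenalectomized (bioassay modified from Kagawa). Ald (1 µg/kg) was given sc, immediately followed by test compound in sesame oil sc or orally. Urine was collected from 2 to 6 h after steroid. Potency came from the urinary Na/K ratio of sample versus control, with 95% confidence limits.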

[4] = target: T1, Mineralocorticoid receptor (Rattus norvegicus); test: Relative binding affinity to the rat mineralocorticoid receptor determined in rat renal cytosol using [3]Ald as ligand; in short: as §1
[5] = target: T2, Androgen receptor (Rattus norvegicus) (UniProt P15207); test: Relative anti-androgenic activity as suppressive effect on weight increase of ventral prostate in castrated immature rats given testosterone propionate; type: functional; settings: Prostate gland
T2 sequence (whole entry): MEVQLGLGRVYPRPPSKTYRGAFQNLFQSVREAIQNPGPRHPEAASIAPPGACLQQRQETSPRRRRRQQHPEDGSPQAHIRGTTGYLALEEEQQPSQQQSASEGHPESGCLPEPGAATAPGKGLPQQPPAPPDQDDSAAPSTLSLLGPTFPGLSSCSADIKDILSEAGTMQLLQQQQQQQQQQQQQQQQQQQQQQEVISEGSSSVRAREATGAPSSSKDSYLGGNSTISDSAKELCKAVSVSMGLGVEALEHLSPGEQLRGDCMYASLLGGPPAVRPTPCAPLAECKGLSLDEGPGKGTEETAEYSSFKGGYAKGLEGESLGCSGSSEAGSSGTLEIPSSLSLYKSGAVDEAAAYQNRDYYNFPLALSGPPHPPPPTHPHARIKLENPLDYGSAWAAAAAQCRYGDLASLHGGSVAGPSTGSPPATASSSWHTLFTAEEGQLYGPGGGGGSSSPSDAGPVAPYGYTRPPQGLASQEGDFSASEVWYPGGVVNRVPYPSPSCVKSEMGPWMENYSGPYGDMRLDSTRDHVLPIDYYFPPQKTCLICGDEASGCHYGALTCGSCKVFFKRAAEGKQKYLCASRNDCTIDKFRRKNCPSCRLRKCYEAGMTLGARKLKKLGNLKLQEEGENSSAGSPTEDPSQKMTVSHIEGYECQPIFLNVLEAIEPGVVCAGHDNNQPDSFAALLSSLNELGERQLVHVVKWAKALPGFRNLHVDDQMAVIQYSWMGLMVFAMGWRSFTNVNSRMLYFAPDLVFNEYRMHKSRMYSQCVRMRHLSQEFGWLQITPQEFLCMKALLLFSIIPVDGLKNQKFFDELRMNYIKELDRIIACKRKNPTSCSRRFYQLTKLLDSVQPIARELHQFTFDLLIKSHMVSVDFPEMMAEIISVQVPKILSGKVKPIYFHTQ
In short: (§3)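 Male Sprague-Dawley rats (3 weeks old) were castrated 3 days earlier. […] Suppression of accessory sex organ weight gain gave relative antiandrogenic activity.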

[6] = target: T1, Mineralocorticoid receptor (Rattus norvegicus); test: Relative binding affinity against mineralocorticoid receptor determined in rat renal cytosol using [3]Ald as ligand; in short: as §1
[7] = target: T1, Mineralocorticoid receptor (Rattus norvegicus); test: Antagonist activity against Mineralocorticoid receptor after po administration in Male Sprague Dawley rats; (-) = negative; type: functional, organism-based; in short: as §2
[8] = target: T1, Mineralocorticoid receptor (Rattus norvegicus); test: Antagonist activity against Mineralocorticoid receptor after subcutaneous administration in Male Sprague Dawley rats; (+) =positive; type: functional, organism-based; settings: filed as antagonist; in short: as §2
[9] = target: T1, Mineralocorticoid receptor (Rattus norvegicus); test: (§4) Relative anti-mineralocorticoid potency compared to Spironolactone after oral administration; type: functional, organism-based; in short: as §2
Rattus norvegicus = organism: Rattus norvegicus; test: Displacement of [3H]promegestone from progestin receptor of rat uterine cytosol at 0 degree Centigrade
In short: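 Uteri from estradiol-primed rats supplied the cytosol. It was incubated with various competitor concentrations and about 1 nM [3H]promegestone for 16-20 h at 0 °C. Bound and free steroid were separated by DCC. RBA (progesterone = 100%) = 100 × ratio of the 50%-inhibition concentrations of standard and competitor.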

[10] = target: T1, Mineralocorticoid receptor (Rattus norvegicus); test: as §4; type: functional, organism-based; in short: as §2; remark: listed apart in the source
[11] = target: T2, Androgen receptor (Rattus norvegicus); test: Relative anti-androgenic activity as suppressive effect on weight increase of ventral prostate in castrated immature rats given testosterone propionate (95% confidence limit); type: functional; settings: Prostate gland; in short: as §3
[12] = target: T2, Androgen receptor (Rattus norvegicus); test: Relative anti-androgenic activity as suppressive effect on weight increase of seminal vesicle in castrated immature rats given testosterone propionate (95% confidence limit); type: functional; in short: as §3
[13] = target: T1, Mineralocorticoid receptor (Rattus norvegicus); test: Antagonist activity against Mineralocorticoid receptor after oral administration in Male Sprague Dawley rats; (+) =positive; type: functional, organism-based; settings: filed as antagonist; in short: as §2
[14] = target: T3, Progesterone receptor (Rattus norvegicus) (UniProt Q63449); test: Relative binding affinity against progesterone receptor determined in rat […] cytosol using [3H]DHT as ligand
T3 sequence (whole entry): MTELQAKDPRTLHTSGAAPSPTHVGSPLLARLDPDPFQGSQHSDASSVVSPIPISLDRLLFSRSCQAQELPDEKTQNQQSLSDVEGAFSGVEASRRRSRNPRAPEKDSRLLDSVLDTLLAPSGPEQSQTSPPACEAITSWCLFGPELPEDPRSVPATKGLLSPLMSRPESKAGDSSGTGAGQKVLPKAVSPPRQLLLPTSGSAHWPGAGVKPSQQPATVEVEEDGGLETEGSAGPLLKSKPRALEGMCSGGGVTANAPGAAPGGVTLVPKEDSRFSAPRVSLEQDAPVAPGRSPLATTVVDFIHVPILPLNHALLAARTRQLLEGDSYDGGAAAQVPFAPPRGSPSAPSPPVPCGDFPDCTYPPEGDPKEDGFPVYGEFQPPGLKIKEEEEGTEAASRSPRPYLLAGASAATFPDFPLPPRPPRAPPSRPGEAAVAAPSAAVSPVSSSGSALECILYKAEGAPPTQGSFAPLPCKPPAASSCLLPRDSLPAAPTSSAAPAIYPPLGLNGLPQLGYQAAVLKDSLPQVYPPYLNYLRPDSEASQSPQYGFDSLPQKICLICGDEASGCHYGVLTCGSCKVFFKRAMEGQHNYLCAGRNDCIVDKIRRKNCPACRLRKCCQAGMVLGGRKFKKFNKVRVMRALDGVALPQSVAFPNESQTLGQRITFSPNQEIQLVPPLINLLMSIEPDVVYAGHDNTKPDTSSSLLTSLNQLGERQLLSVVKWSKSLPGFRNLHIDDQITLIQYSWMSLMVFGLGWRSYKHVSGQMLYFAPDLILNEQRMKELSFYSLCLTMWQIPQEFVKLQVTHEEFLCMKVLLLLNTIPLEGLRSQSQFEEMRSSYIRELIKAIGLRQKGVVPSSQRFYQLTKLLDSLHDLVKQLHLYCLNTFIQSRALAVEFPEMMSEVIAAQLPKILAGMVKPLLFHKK

[15] = target: T1, Mineralocorticoid receptor (Rattus norvegicus); test: Relative potency compared to Aldosterone;Range is 72-216; type: functional
[16] = target: T1, Mineralocorticoid receptor (Rattus norvegicus); test: Antagonist activity against Mineralocorticoid receptor was determined after subcutaneous administration in Male Sprague Dawley rats; type: functional, organism-based; in short: as §2
[17] = target: T1, Mineralocorticoid receptor (Rattus norvegicus); test: Agonist activity against Mineralocorticoid receptor was determined after subcutaneous administration in Male Sprague Dawley rats; (+) =positive; type: functional, organism-based; settings: filed as agonist
[18] = target: T1, Mineralocorticoid receptor (Rattus norvegicus); test: Relative potency against mineralocorticoid receptor; type: functional; in short: as §2
[19] = target: T1, Mineralocorticoid receptor (Rattus norvegicus); test: Antagonist activity against Mineralocorticoid receptor after subcutaneous administration in Male Sprague Dawley rats; (-) = negative; type: functional, organism-based; in short: as §2
[20] = target: T1, Mineralocorticoid receptor (Rattus norvegicus); test: Relative potency compared to Aldosterone;Range is 53-97; type: functional
[21] = target: T1, Mineralocorticoid receptor (Rattus norvegicus); test: Agonist activity against Mineralocorticoid receptor after subcutaneous administration in Male Sprague Dawley rats; (+) =positive; type: functional, organism-based; settings: filed as agonist
[22] = target: T1, Mineralocorticoid receptor (Rattus norvegicus); test: Relative potency ompared to Aldosterone;Range 4-187; type: functional

Structure (SMILES): CC12CCC(=O)C=C1CCC1C2C=CC2(C)C(C(=O)CO)CCC12 (stereo not given)
- relative binding affinity (RBA) [1]: 150
- Relative activity [2]: 1

Structure (SMILES): CC12CCC(=O)C=C1C=CC1C2C=CC2(C)C1CC[C@@]21CCC(=O)O1 (stereo not given in full)
- Activity [3]: inactive
- RBA [4]: 64%
- Activity [5]: 1
- RBA [6]: 70%
- Activity [7]: inactive
- Activity [8]: Antagonist
- Relative potency [9]: 2
- RBA (Rattus norvegicus): 4.7%

Structure (SMILES): CC12C=CC(=O)C=C1C=CC1C2C=CC2(C)C1CC[C@@]21CCC(=O)O1 (stereo not given in full)
- Relative potency [10]: 0.93
- Activity [11]: 0.42
- Activity [12]: 0.14
- RBA [4]: 20%
- Activity [13]: Antagonist
- RBA [6]: 22%
- Activity [7]: inactive
- Activity [8]: Antagonist
- Relative potency [9]: 2.08
- RBA (Rattus norvegicus): 1.6%

Structure (SMILES): CC12C=CC(=O)C=C1C=CC1C2C=CC2(C)C1C1CC1[C@@]21CCC(=O)O1 (stereo not given in full)
- RBA [14]: 19%
- RBA [4]: 200%
- RBA [6]: 160%
- Relative potency [15]: 72
- Activity [16]: inactive
- Activity [17]: Agonist

Structure (SMILES): C[C@]12CCC(=O)C=C1CC[C@@H]1[C@@H]2[C@@H](O)C[C@]2(C=O)[C@@H](C(=O)CO)CC[C@@H]12
- Relative potency [18]: 1
- Relative activity [2]: 30

Structure (SMILES): CC(=O)S[C@@H]1CC2=CC(=O)CCC2(C)C2C=CC3(C)C(CC[C@@]34CCC(=O)O4)C21 (stereo not given in full)
- RBA [14]: 14%
- Activity [19]: inactive
- RBA [4]: 169%
- RBA [6]: 43%
- Relative potency [20]: 53
- Activity [21]: Agonist

Structure (SMILES): CC12C=CC(=O)C=C1C1CC1C1C2C=CC2(C)C1CC[C@@]21CCC(=O)O1 (stereo not given in full)
- Activity [19]: inactive
- RBA [4]: 300%
- Relative potency [22]: 4
- RBA [6]: 320%
- Activity [21]: Agonist
- RBA (Rattus norvegicus): 11%
